Source: ChEMBL document CHEMBL3112461, “Synthesis and characterization of a novel series of agonist compounds as potential radiopharmaceuticals for imaging dopamine D₂/₃ receptors in their high-affinity state” (J Med Chem, 2014)
Structures can show the parent of a compound that is named as a salt. Activity calls are given as the source filed them. The calls are words filed in the database; no cut-off is given here.

How the values were obtained:
D(1B) dopamine receptor = D(1B) dopamine receptor (Homo sapiens, UniProt P21918); assay: Displacement of [3H]SCH23390 from human dopamine D5 receptor transfected in HEK293 cells after 2 hrs by scintillation counting analysis; format: cell-based
D(4) dopamine receptor = target: T1, D(4) dopamine receptor (Homo sapiens, UniProt P21917); assay: Displacement of [3H]spiperone from human dopamine D4 receptor transfected in HEK293 cells after 2 hrs by scintillation counting analysis; format: cell-based
T1 sequence (P21917 whole entry): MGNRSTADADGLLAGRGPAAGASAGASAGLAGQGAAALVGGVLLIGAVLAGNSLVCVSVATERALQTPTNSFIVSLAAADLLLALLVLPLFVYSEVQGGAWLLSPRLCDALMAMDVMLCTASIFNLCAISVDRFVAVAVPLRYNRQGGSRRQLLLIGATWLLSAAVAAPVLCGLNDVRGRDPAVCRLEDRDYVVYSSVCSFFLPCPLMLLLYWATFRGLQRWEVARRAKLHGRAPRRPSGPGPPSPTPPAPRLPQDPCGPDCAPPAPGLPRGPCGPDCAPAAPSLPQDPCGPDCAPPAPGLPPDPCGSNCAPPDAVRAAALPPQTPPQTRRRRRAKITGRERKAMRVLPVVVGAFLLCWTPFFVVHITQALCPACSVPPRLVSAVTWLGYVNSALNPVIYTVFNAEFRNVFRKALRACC

D(3) dopamine receptor = D(3) dopamine receptor (Homo sapiens, UniProt P35462); assay: Displacement of [3H]spiperone from human dopamine D3 receptor transfected in HEK293 cells after 2 hrs by scintillation counting analysis; format: cell-based
D(2) dopamine receptor [1] = target: T2, D(2) dopamine receptor (Homo sapiens, UniProt P14416); assay: Displacement of [3H]spiperone from low-affinity state of human dopamine D2S receptor transfected in HEK293 cells after 2 hrs by scintillation counting analysis; format: cell-based
D(2) dopamine receptor [2] = target: T2, D(2) dopamine receptor; assay: Displacement of [3H]spiperone from low-affinity state of human dopamine D2L receptor transfected in HEK293 cells after 2 hrs by scintillation counting analysis; format: cell-based
D(2) dopamine receptor [3] = target: T2, D(2) dopamine receptor; assay: Displacement of [3H]spiperone from high-affinity state of human dopamine D2L receptor transfected in HEK293 cells after 2 hrs by scintillation counting analysis; format: cell-based
D(1A) dopamine receptor = D(1A) dopamine receptor (Homo sapiens, UniProt P21728); assay: Displacement of [3H]SCH23390 from human dopamine D1 receptor transfected in HEK293 cells after 2 hrs by scintillation counting analysis; format: cell-based
Homo sapiens = species on record: Homo sapiens; assay: Selectivity ratio of Ki for human dopamine D1-like receptor to Ki for human dopamine D2-like receptor
D(2) dopamine receptor [4] = target: T2, D(2) dopamine receptor; assay: Agonist activity at human dopamine D2L receptor expressed in HEK293 cells assessed as inhibition of forskolin-induced cAMP accumulation after 30 mins by LANCE assay; format: functional, cell-based
Nucleic Acid [5] = assay: Ratio of drug level from striatum to cerebellum of Sprague-Dawley rat at 5.8 +/- […] after 35 mins by autoradiographic analysis in presence of GTP; format: ADME, nucleic-acid assay; details: in vitro
Nucleic Acid [6] = assay: Ratio of drug level from striatum to cortex of Sprague-Dawley rat at 5.8 +/- […] after 35 mins by autoradiographic analysis in presence of dopamine D2/3 receptor antagonist raclopride; details: in vitro
Nucleic Acid [7] = assay: Ratio of drug level from striatum to cerebellum of Sprague-Dawley rat at 5.8 +/- […] after 35 mins by autoradiographic analysis in presence of dopamine D2/3 receptor antagonist raclopride; format: nucleic-acid assay; details: in vitro
Nucleic Acid [8] = assay: Ratio of drug level from striatum to cortex of Sprague-Dawley rat at 5.8 +/- […] after 35 mins by autoradiographic analysis; format: ADME, tissue-based; details: in vitro
Nucleic Acid [9] = assay: Ratio of drug level from striatum to cerebellum of Sprague-Dawley rat at 5.8 +/- […] after 35 mins by autoradiographic analysis; format: ADME, nucleic-acid assay; details: in vitro
[10] = Lipophilicity, log D of the compound; format: physicochemical; details: octanol/water
Procedure, shortened: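 Shake-flask LogD of the [18F]-labelled tracer. Activity left on the HLB cartridge was eluted with n-octanol. The eluate was vortexed 5 min at rt with an equal volume of 1 M phosphate buffer, pH 7.4, then centrifuged at 17 000g for 10 min. Organic and aqueous aliquots were gamma-counted and corrected for intact-tracer fraction by radio-TLC. Each run was in duplicate, and the mean was taken from ≥2 independent experiments.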

Nucleic Acid [11] = assay: Ratio of drug level from striatum to cortex of Sprague-Dawley rat at 5.8 +/- […] after 35 mins by autoradiographic analysis in presence of GTP; format: ADME, tissue-based; details: in vitro
D(2) dopamine receptor [12] = target: D(2) dopamine receptor (Rattus norvegicus, UniProt P61169); assay: Displacement of dopamine/[3-H]domperidone from high-affinity state of rat D2L receptor
Nucleic Acid [13] = assay: Ratio of drug level from striatum to cortex of Sprague-Dawley rat at 4.5 +/- 3.6 nM after 35 mins by autoradiographic analysis in presence of dopamine D2/3 receptor antagonist raclopride
Procedure, shortened: (§1)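 Rat brain slice autoradiography with 10 μM raclopride co-incubated to define nonspecific binding. Slices were preincubated 15 min at rt in Tris buffer (5 mM KCl, 2 mM CaCl2, 2 mM MgCl2, 120 mM NaCl, pH 7.4). They were then exposed 35 min at 37 °C to radioligand at about 5 nM, washed ice-cold, and imaged on phosphor screens for 6–10 h with striatal and reference-region ROIs.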

Nucleic Acid [14] = assay: Ratio of drug level from striatum to cerebellum of Sprague-Dawley rat at 4.5 +/- 3.6 nM after 35 mins by autoradiographic analysis in presence of dopamine D2/3 receptor antagonist raclopride; format: nucleic-acid assay; procedure, shortened: as §1
Nucleic Acid [15] = assay: Ratio of drug level from striatum to cortex of Sprague-Dawley rat at 4.5 +/- 3.6 nM after 35 mins by autoradiographic analysis; format: ADME, tissue-based
Procedure, shortened: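 In vitro autoradiography on rat brain slices. Slices were preincubated 15 min at rt in 50 mM Tris-HCl, 5 mM KCl, 2 mM CaCl2, 2 mM MgCl2, 120 mM NaCl, pH 7.4. They were then incubated 35 min at 37 °C with radioligand at about 5 nM, washed in ice-cold buffer and dipped in water. Phosphor screens were exposed 6–10 h, with manual striatal and reference-region ROIs. Values are mean SD over slides from n experiments.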

Nucleic Acid [16] = assay: Ratio of drug level from striatum to cortex of Sprague-Dawley rat at […] after 35 mins by autoradiographic analysis in presence of dopamine D2/3 receptor antagonist raclopride
Nucleic Acid [17] = assay: Ratio of drug level from striatum to cerebellum of Sprague-Dawley rat at […] after 35 mins by autoradiographic analysis in presence of dopamine D2/3 receptor antagonist raclopride; format: nucleic-acid assay
Nucleic Acid [18] = assay: Ratio of drug level from striatum to cortex of Sprague-Dawley rat at […] after 35 mins by autoradiographic analysis; format: ADME, tissue-based
Nucleic Acid [19] = assay: Ratio of drug level from striatum to cerebellum of Sprague-Dawley rat at […] after 35 mins by autoradiographic analysis; format: ADME, nucleic-acid assay
Nucleic Acid [20] = assay: Ratio of drug level from striatum to cortex of Sprague-Dawley rat at […] after 35 mins by autoradiographic analysis in presence of GTP; format: ADME, tissue-based
Nucleic Acid [21] = assay: Ratio of drug level from striatum to cerebellum of Sprague-Dawley rat at […] after 35 mins by autoradiographic analysis in presence of GTP; format: ADME, nucleic-acid assay

T2 sequence (P14416 whole entry): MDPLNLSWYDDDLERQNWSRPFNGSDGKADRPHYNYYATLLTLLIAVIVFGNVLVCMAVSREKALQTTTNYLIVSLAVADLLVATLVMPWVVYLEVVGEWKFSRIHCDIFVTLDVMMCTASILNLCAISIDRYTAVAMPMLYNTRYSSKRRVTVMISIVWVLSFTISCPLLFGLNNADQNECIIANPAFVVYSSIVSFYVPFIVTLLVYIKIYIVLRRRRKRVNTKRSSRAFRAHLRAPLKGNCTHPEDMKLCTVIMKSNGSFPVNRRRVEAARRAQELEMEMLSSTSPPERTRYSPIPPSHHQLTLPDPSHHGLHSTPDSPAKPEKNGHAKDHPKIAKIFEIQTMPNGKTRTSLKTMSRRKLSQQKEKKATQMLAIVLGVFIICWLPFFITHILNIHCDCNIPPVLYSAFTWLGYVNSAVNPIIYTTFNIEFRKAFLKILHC
Chain of D(1B) dopamine receptor (P21918 whole entry): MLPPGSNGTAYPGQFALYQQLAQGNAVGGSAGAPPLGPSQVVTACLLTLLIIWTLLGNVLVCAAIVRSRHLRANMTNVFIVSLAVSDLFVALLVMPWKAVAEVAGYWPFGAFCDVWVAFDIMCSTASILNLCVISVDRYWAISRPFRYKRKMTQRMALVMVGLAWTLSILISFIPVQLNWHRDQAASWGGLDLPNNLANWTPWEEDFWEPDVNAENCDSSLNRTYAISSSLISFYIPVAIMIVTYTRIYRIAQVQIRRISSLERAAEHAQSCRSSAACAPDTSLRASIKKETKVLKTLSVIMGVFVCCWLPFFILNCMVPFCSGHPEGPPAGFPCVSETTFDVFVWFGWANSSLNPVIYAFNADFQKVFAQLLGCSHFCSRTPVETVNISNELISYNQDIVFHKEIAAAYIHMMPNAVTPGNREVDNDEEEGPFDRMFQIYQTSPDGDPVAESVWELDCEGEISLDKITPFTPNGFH
Chain of D(3) dopamine receptor (P35462 whole entry): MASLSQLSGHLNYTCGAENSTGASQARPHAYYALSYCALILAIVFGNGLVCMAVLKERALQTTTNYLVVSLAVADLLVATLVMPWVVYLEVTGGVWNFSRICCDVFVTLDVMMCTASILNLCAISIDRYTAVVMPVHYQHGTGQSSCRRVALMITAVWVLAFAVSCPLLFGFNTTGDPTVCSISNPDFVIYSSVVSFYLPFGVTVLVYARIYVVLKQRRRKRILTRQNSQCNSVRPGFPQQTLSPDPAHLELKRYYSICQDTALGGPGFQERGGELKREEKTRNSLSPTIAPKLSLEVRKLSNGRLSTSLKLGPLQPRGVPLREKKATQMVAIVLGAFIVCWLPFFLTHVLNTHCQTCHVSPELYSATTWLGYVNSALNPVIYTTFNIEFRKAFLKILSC
Chain of D(1A) dopamine receptor (P21728 whole entry): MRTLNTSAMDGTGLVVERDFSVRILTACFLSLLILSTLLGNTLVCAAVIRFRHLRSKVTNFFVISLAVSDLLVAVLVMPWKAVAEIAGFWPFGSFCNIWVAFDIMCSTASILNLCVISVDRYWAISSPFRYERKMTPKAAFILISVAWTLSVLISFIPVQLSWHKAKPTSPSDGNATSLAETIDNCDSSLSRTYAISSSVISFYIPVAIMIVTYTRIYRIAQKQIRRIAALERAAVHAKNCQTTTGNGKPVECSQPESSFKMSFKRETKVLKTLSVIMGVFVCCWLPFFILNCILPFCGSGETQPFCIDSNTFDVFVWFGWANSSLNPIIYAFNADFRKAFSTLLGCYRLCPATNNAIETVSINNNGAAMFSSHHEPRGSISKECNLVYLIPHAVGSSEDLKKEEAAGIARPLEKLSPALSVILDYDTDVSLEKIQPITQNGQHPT
Chain of D(2) dopamine receptor (Rattus norvegicus, UniProt P61169) (P61169 whole entry): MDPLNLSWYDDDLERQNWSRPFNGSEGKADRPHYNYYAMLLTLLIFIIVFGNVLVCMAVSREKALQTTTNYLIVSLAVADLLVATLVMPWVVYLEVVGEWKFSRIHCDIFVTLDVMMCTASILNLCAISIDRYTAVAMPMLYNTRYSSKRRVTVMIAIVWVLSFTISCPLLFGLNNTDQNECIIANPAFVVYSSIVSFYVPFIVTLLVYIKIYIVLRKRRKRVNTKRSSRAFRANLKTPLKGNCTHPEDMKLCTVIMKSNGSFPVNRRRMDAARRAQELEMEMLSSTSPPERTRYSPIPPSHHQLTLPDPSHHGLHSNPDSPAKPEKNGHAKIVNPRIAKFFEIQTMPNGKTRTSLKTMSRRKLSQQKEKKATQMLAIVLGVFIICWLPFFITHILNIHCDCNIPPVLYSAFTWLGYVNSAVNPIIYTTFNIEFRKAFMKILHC

Row | Compound | Ki (D(1B) dopamine receptor; read-out: Ki) [nM] | Ki (D(4) dopamine receptor; read-out: Ki) [nM] | Ki (D(3) dopamine receptor; read-out: Ki) [nM] | Ki (D(3) dopamine receptor; read-out: pKi (converted)) [nM] | Ratio Ki (Homo sapiens) | EC50 (D(2) dopamine receptor [4]) [nM] | Ki (D(1B) dopamine receptor; read-out: pKi (converted)) [nM] | Ki (D(1A) dopamine receptor; read-out: Ki) [nM] | Ki (D(1A) dopamine receptor; read-out: pKi (converted)) [nM] | Ki (D(2) dopamine receptor [1]; read-out: Ki) [nM] | Ki (D(2) dopamine receptor [2]; read-out: Ki) [nM] | Ki (D(2) dopamine receptor [2]; read-out: pKi (converted)) [nM] | also measured
1 | Oc1ccc2c(c1)O[C@@H](CN1CCN(c3ccc(OCCF)cc3)CC1)CC2 | 19700 | 131 | 39.4 | 37.2 | > 100 |  |  |  |  |  |  |  | Ki (D(4) dopamine receptor; read-out: pKi (converted)): 47.9 nM; inhibition (D(2) dopamine receptor [1]): inactive; inhibition (D(2) dopamine receptor [2]): inactive; inhibition (D(2) dopamine receptor [3]): inactive; inhibition (D(1A) dopamine receptor): inactive
2 | CCCCCCNC[C@H]1CCc2ccc(O)cc2O1 | 27700 | 5.7 | 547 | 19.1 |  | 0.0501 | 2750 | 10900 | 10500 |  |  |  | Ki (D(4) dopamine receptor; read-out: pKi (converted)): 5.01 nM
3 | Oc1ccc2c(c1)O[C@@H](CNCc1ccccc1)CC2 | 3830 |  |  |  |  |  | 3720 | 7250 |  |  |  |  | 
4 | Oc1ccc2c(c1)O[C@@H](CNCc1ccc(OCCCCF)cc1)CC2 | 2890 | 32.1 | 12.1 |  | > 100 | 0.398 | 2450 | 6910 | 6610 | 92.7 | 80.5 | 61.7 | Ki (D(2) dopamine receptor [1]; read-out: pKi (converted)): 91.2 nM; Ki (D(2) dopamine receptor [3]; read-out: Ki): 5.6 nM
5 | Oc1ccc2c(c1)O[C@@H](CN1CCN(c3ccc(I)cc3)CC1)CC2 | 17800 | 14.3 | 24.2 |  | > 100 |  | 17400 | 46500 |  |  |  |  | inhibition (D(2) dopamine receptor [1]): inactive; inhibition (D(2) dopamine receptor [2]): inactive; inhibition (D(2) dopamine receptor [3]): inactive
6 | Oc1ccc2c(c1)O[C@@H](CNCCN1CCN(c3ccc(OCC[18F])cc3)CC1)CC2 |  |  |  |  |  |  |  |  |  |  |  |  | Ratio (Nucleic Acid [5]): 1.67; Ratio (Nucleic Acid [6]): 1.2; Ratio (Nucleic Acid [7]): 1.65; Ratio (Nucleic Acid [8]): 1.9; Ratio (Nucleic Acid [9]): 2.64; logD [10]: 1.48; Ratio (Nucleic Acid [11]): 1.48
7 | CCCN1CCO[C@@H]2c3cc(O)ccc3CC[C@H]21 [NAXAGOLIDE HYDROCHLORIDE] |  |  |  |  |  |  |  |  |  |  |  |  | Ki (D(2) dopamine receptor [12]): 0.6 nM
8 | Oc1ccc2c(c1)O[C@@H](CNCc1ccccc1OCCCCF)CC2 |  |  | 33 |  | > 100 |  |  | 1160 |  | 452 | 156 | 145 | 
9 | Oc1ccc2c(c1)O[C@@H](CNCc1cccc(I)c1)CC2 | 4640 | 0.97 | 7.87 | 2.88 | > 100 | 0.0316 | 4570 | 4290 | 3890 | 30.8 | 72.9 | 33.9 | Ki (D(2) dopamine receptor [1]; read-out: pKi (converted)): 28.8 nM; Ki (D(2) dopamine receptor [3]; read-out: Ki): 2.06 nM; Ki (D(2) dopamine receptor [3]; read-out: pKi (converted)): 1.02 nM
10 | Oc1ccc2c(c1)O[C@@H](CNCc1ccc(OCCCC[18F])cc1)CC2 |  |  |  |  |  |  |  |  |  |  |  |  | Ratio (Nucleic Acid [13]): 1.05; Ratio (Nucleic Acid [14]): 1.04; Ratio (Nucleic Acid [15]): 1.16; Ratio (Nucleic Acid [16]): 1.03; Ratio (Nucleic Acid [17]): 1.1; Ratio (Nucleic Acid [18]): 1.68; Ratio (Nucleic Acid [19]): 1.85; Ratio (Nucleic Acid [20]): 1.13; logD [10]: 2.45; Ratio (Nucleic Acid [21]): 1.2
11 | Oc1ccc2c(c1)O[C@@H](CNCc1ccccc1I)CC2 |  |  | 1.79 | 1.66 | > 100 |  |  | 436 | 417 | 166 | 51.2 | 29.5 | Ki (D(2) dopamine receptor [1]; read-out: pKi (converted)): 83.2 nM; Ki (D(2) dopamine receptor [3]; read-out: Ki): 0.68 nM; Ki (D(2) dopamine receptor [3]; read-out: pKi (converted)): 0.162 nM
12 | Oc1ccc2c(c1)O[C@@H](CNCc1ccc(I)cc1)CC2 |  | 1.59 | 13.9 | 5.62 |  |  | 3550 | 8670 | 8130 |  |  |  | Ki (D(4) dopamine receptor; read-out: pKi (converted)): 1.55 nM
13 | Oc1ccc2c(c1)O[C@@H](CNCCN1CCN(c3ccc(OCCF)cc3)CC1)CC2 | 9700 | 27.7 | 10 | 8.71 | > 100 | 0.158 |  |  |  | 252 | 235 | 219 | Ki (D(4) dopamine receptor; read-out: pKi (converted)): 22.9 nM; Ki (D(2) dopamine receptor [1]; read-out: pKi (converted)): 234 nM; Ki (D(2) dopamine receptor [3]; read-out: Ki): 6.67 nM; Ki (D(2) dopamine receptor [3]; read-out: pKi (converted)): 5.01 nM; inhibition (D(1A) dopamine receptor): inactive
14 | Oc1ccc2c(c1)O[C@@H](CNCCN1CCN(c3ccc(I)cc3)CC1)CC2 | 3480 | 9.7 | 23 | 21.9 | > 100 | 1.58 |  | 3960 | 3890 | 131 | 80.5 | 66.1 | 
